In ChEMBL document CHEMBL4406830, “Galloyl esters of trans-stilbenes are inhibitors of FASN with anticancer activity on non-small cell lung cancer cells” (Eur J Med Chem, 2019):
Converted amounts (≈) assume the structure as drawn. The source made the active and inactive calls. The calls are words filed in the database; no cut-off is given here.

Tests used:
[1] = tested on: NCI-H1703; test: Antiproliferative activity against human NCI-H1703 cells expressing FASN assessed as growth inhibition at 25 uM after 72 hrs by MTS assay relative to control; assay type: functional; conditions: NCI-H1703, 72 h
Outline: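 H1703 cells were treated with a single 25 µM concentration for 72 h. Viability was measured by MTS at 490 nm, with 0.1% DMSO and media-only correction, relative to untreated control. Mean ± SD of n = 3 independent determinations, unpaired t test against control.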

[2] = tested on: NCI-H1703; test: Induction of apoptosis in human NCI-H1703 cells expressing FASN assessed as cell death at 5 to 100 uM after 72 hrs by Annexin-V FITC staining/PI-based flow cytometry; assay type: functional
[3] = tested on: PC-9; test: Induction of apoptosis in human PC9 cells harboring FASN expression and EGFR delE746-A750 mutant assessed as cell death at 5 to 100 uM after 72 hrs by Annexin-V FITC/PI staining-based flow cytometry; assay type: functional
[4] = molecular target: Fatty acid synthase (Homo sapiens) (UniProt P49327); test: Inhibition of full length human FASN transfected in HeLa cell lysates at 10 uM using acetyl Co-A/malonyl Co-A as substrate preincubated with enzyme for 2 hrs followed by substrate addition measured after 10 mins in presence of NADPH by microplate reader analysis; assay type: subcellular; conditions: Lysate
Outline: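 Human FASN was made by in vitro translation from a FASN plasmid. Lysate was diluted 3:7 in 100 mM potassium phosphate, pH 6.5, 1 mM EDTA. It was preincubated with compound (10 µM final) for 2 h at 37 °C. Buffer containing acetyl-CoA (55 µM) and NADPH (330 µM) was added, then the reaction was started with malonyl-CoA (500 µM stock). A340 was read at 0 and 10 min; triplicates.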

[5] = molecular target: Fatty acid synthase (Homo sapiens) (UniProt P49327); test: Inhibition of FASN in human PC9 cells harboring FASN expression and EGFR delE746-A750 mutant assessed as disruption of AKT/FASN positive feedback loop by measuring decrease in FASN expression at 5 uM after 48 hrs by Western immunoblot based densitometric assay relative to control; assay type: cell-based
Outline: (§1)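 PC-9 or H1703 cells were seeded at 8 × 10^5 per 100 mm dish and treated for 48 h at 1 or 5 µM (or 5, 50 and 100 µM). RIPA lysates were BCA-quantified and run on 8% SDS-PAGE, then transferred to PVDF. Blots were probed for FASN, AKT, phospho-AKT S473 and GAPDH and detected by ECL. Bands were quantified by densitometry and normalised to vehicle control.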

[6] = molecular target: Fatty acid synthase (Homo sapiens) (UniProt P49327); test: Inhibition of FASN in human PC9 cells harboring FASN expression and EGFR delE746-A750 mutant assessed as disruption of AKT/FASN positive feedback loop by measuring decrease in FASN expression at 50 uM after 48 hrs by Western immunoblot based densitometric assay relative to control; assay type: cell-based; outline: as §1
[7] = molecular target: Fatty acid synthase (Homo sapiens) (UniProt P49327); test: Inhibition of FASN in human PC9 cells harboring FASN expression and EGFR delE746-A750 mutant assessed as disruption of AKT/FASN positive feedback loop by measuring decrease in FASN expression at 100 uM after 48 hrs by Western immunoblot based densitometric assay relative to control; assay type: cell-based; outline: as §1
[8] = molecular target: Fatty acid synthase (Homo sapiens) (UniProt P49327); test: Inhibition of FASN in human NCI-H1703 cells expressing FASN assessed as disruption of AKT/FASN positive feedback loop by measuring decrease in FASN expression at 5 uM after 48 hrs by Western immunoblot based densitometric assay relative to control; assay type: cell-based; outline: as §1
[9] = molecular target: Fatty acid synthase (Homo sapiens) (UniProt P49327); test: Inhibition of FASN in human NCI-H1703 cells expressing FASN assessed as disruption of AKT/FASN positive feedback loop by measuring decrease in FASN expression at 50 uM after 48 hrs by Western immunoblot based densitometric assay relative to control; assay type: cell-based; outline: as §1
[10] = molecular target: Fatty acid synthase (Homo sapiens) (UniProt P49327); test: Inhibition of FASN in human NCI-H1703 cells expressing FASN assessed as disruption of AKT/FASN positive feedback loop by measuring decrease in FASN expression at 100 uM after 48 hrs by Western immunoblot based densitometric assay relative to control; assay type: cell-based; outline: as §1
[11] = molecular target: Fatty acid synthase (Homo sapiens) (UniProt P49327); test: Inhibition of FASN in human PC9 cells harboring FASN expression and EGFR delE746-A750 mutant assessed as disruption of AKT/FASN positive feedback loop by measuring reduction in AKT expression at 5 uM after 48 hrs by Western immunoblot based densitometric assay relative to control; assay type: cell-based; outline: as §1
[12] = molecular target: Fatty acid synthase (Homo sapiens) (UniProt P49327); test: Inhibition of FASN in human PC9 cells harboring FASN expression and EGFR delE746-A750 mutant assessed as disruption of AKT/FASN positive feedback loop by measuring reduction in AKT expression at 50 uM after 48 hrs by Western immunoblot based densitometric assay relative to control; assay type: cell-based; outline: as §1
[13] = molecular target: Fatty acid synthase (Homo sapiens) (UniProt P49327); test: Inhibition of FASN in human PC9 cells harboring FASN expression and EGFR delE746-A750 mutant assessed as disruption of AKT/FASN positive feedback loop by measuring reduction in AKT expression at 100 uM after 48 hrs by Western immunoblot based densitometric assay relative to control; assay type: cell-based; outline: as §1
[14] = molecular target: Fatty acid synthase (Homo sapiens) (UniProt P49327); test: Inhibition of FASN in human NCI-H1703 cells expressing FASN assessed as disruption of AKT/FASN positive feedback loop by measuring decrease in AKT expression at 5 uM after 48 hrs by Western immunoblot based densitometric assay relative to control; assay type: cell-based; outline: as §1
[15] = molecular target: Fatty acid synthase (Homo sapiens) (UniProt P49327); test: Inhibition of FASN in human NCI-H1703 cells expressing FASN assessed as disruption of AKT/FASN positive feedback loop by measuring decrease in AKT expression at 50 uM after 48 hrs by Western immunoblot based densitometric assay relative to control; assay type: cell-based; outline: as §1
[16] = molecular target: Fatty acid synthase (Homo sapiens) (UniProt P49327); test: Inhibition of FASN in human NCI-H1703 cells expressing FASN assessed as disruption of AKT/FASN positive feedback loop by measuring decrease in AKT expression at 100 uM after 48 hrs by Western immunoblot based densitometric assay relative to control; assay type: cell-based; outline: as §1
[17] = molecular target: Fatty acid synthase (Homo sapiens) (UniProt P49327); test: Inhibition of FASN in human PC9 cells harboring FASN expression and EGFR delE746-A750 mutant assessed as disruption of AKT/FASN positive feedback loop by measuring reduction in phosphorylated AKT expression at 5 uM after 48 hrs by Western immunoblot based densitometric assay relative to control; assay type: cell-based; outline: as §1
[18] = molecular target: Fatty acid synthase (Homo sapiens) (UniProt P49327); test: Inhibition of FASN in human PC9 cells harboring FASN expression and EGFR delE746-A750 mutant assessed as disruption of AKT/FASN positive feedback loop by measuring reduction in phosphorylated AKT expression at 50 uM after 48 hrs by Western immunoblot based densitometric assay relative to control; assay type: cell-based; outline: as §1
[19] = molecular target: Fatty acid synthase (Homo sapiens) (UniProt P49327); test: Inhibition of FASN in human PC9 cells harboring FASN expression and EGFR delE746-A750 mutant assessed as disruption of AKT/FASN positive feedback loop by measuring reduction in phosphorylated AKT expression at 100 uM after 48 hrs by Western immunoblot based densitometric assay relative to control; assay type: cell-based; outline: as §1
[20] = molecular target: Fatty acid synthase (Homo sapiens) (UniProt P49327); test: Inhibition of FASN in human NCI-H1703 cells expressing FASN assessed as disruption of AKT/FASN positive feedback loop by measuring decrease in phosphorylated AKT expression at 5 uM after 48 hrs by Western immunoblot based densitometric assay relative to control; assay type: cell-based; outline: as §1
[21] = molecular target: Fatty acid synthase (Homo sapiens) (UniProt P49327); test: Inhibition of FASN in human NCI-H1703 cells expressing FASN assessed as disruption of AKT/FASN positive feedback loop by measuring decrease in phosphorylated AKT expression at 50 uM after 48 hrs by Western immunoblot based densitometric assay relative to control; assay type: cell-based; outline: as §1
[22] = molecular target: Fatty acid synthase (Homo sapiens) (UniProt P49327); test: Inhibition of FASN in human NCI-H1703 cells expressing FASN assessed as disruption of AKT/FASN positive feedback loop by measuring decrease in phosphorylated AKT expression at 100 uM after 48 hrs by Western immunoblot based densitometric assay relative to control; assay type: cell-based; outline: as §1
[23] = tested on: NCI-H1703; test: Antiproliferative activity against human NCI-H1703 cells expressing FASN assessed as reduction in cell viability after 72 hrs by MTS assay; assay type: functional, cell-based; conditions: NCI-H1703, 72 h
Outline: (§2)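 ATCC-sourced cells. H1299, H1650, H1703 and PC-9 were grown in RPMI 1640 with 10% FBS. A549 was grown in high-glucose DMEM with 10% FBS and 1 mM pyruvate. SAEC was grown in BEGM. Cells were seeded at 3 × 10^3 per well (H1650 3.5 × 10^3) and left to attach overnight. Serial dilutions from DMSO stocks were added, 0.1% DMSO final, for 72 h at 37 °C, 5% CO2. Medium was replaced, MTS added, and A490 read after 2 h. IC50 was taken from % viability versus log concentration, 3 experiments.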

[24] = tested on: NCI-H1299; test: Antiproliferative activity against human NCI-H1299 cells expressing FASN assessed as reduction in cell viability after 72 hrs by MTS assay; assay type: functional, cell-based; conditions: NCI-H1299, 72 h; outline: as §2
[25] = tested on: NCI-H1650; test: Antiproliferative activity against human NCI-H1650 cells expressing FASN assessed as reduction in cell viability after 72 hrs by MTS assay; assay type: functional, cell-based; conditions: NCI-H1650, 72 h; outline: as §2
[26] = Kinetic solubility of the compound in universal buffer at pH 7.4 measured at 25 degC after 24 hrs by UV/Visible spectroscopic analysis; assay type: physicochemical; conditions: read-out: Kinetic_solubility

Fatty acid synthase (Homo sapiens), sequence (P49327 whole entry, looked up): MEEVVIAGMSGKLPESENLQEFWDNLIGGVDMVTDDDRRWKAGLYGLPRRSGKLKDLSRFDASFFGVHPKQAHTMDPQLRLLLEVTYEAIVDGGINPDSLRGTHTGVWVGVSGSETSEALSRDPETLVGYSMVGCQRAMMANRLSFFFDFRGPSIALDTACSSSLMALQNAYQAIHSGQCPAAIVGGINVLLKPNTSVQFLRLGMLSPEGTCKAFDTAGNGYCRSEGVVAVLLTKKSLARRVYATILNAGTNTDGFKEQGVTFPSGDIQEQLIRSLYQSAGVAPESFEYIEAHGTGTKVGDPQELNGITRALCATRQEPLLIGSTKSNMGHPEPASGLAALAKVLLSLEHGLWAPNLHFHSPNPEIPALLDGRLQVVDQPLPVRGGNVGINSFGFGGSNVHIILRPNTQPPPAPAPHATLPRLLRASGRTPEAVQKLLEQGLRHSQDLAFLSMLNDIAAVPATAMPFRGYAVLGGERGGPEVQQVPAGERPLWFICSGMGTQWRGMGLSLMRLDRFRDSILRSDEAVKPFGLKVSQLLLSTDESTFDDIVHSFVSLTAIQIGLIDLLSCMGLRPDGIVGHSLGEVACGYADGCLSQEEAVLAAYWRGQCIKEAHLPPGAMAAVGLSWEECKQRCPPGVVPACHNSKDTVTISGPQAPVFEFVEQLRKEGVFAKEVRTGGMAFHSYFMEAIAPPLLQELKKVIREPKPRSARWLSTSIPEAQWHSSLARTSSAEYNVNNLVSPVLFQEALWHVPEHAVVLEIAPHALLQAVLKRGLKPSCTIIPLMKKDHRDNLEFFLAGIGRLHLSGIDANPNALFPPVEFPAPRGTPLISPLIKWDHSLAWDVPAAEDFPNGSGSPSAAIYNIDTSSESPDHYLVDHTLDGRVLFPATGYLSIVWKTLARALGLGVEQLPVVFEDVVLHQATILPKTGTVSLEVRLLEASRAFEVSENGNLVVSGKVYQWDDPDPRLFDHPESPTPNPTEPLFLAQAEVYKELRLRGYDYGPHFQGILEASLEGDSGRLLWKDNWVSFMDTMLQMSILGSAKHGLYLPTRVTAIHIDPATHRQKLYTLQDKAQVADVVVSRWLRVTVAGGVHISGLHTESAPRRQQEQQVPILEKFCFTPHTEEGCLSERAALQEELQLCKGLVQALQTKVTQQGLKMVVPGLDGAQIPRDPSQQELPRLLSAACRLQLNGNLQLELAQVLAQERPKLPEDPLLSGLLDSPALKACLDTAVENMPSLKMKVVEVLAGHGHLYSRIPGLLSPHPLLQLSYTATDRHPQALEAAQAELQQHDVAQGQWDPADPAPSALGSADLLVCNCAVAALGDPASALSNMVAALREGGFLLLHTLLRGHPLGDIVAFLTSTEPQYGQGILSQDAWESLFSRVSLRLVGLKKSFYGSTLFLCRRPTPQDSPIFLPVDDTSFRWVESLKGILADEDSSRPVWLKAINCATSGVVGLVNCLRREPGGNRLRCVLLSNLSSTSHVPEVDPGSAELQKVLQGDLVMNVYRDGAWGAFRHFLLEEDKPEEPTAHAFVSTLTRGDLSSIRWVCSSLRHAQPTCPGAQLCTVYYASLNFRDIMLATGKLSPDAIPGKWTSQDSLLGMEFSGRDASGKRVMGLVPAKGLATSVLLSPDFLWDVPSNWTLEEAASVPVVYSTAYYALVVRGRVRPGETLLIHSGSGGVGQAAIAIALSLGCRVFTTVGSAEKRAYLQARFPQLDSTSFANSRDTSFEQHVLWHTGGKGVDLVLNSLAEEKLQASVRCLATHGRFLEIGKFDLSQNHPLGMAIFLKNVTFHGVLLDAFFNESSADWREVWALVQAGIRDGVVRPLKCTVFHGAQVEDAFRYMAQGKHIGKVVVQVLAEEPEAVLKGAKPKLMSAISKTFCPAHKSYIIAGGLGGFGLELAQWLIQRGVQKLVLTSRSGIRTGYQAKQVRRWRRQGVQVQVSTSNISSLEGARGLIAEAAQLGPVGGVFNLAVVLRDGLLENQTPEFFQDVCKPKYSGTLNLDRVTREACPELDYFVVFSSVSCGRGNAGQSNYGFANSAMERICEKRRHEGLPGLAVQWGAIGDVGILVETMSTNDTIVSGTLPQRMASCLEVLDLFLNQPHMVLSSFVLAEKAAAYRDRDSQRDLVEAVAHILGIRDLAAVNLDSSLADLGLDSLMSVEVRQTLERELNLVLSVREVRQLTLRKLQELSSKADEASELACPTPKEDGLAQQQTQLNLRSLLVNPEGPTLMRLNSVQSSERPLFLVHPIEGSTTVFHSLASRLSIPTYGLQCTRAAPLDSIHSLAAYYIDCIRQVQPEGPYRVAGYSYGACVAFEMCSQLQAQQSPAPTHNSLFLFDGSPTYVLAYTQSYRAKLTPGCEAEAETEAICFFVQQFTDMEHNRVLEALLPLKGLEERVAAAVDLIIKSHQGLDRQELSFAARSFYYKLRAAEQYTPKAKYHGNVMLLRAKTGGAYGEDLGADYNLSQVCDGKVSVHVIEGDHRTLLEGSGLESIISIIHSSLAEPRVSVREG

COc1cc(C(=O)Oc2ccc(/C=C/c3cccc(OC(=O)c4cc(OC)c(OC)c(OC)c4)c3)cc2)cc(OC)c1OC
inhibition at 25 µM [1]: < 50%
Activity [2]: inactive
Activity [3]: inactive
inhibition [4]: inactive
Ratio [5]: 0.99
Ratio [6]: 1.01
Ratio [7]: 1.04
Ratio [8]: 1.05
Ratio [9]: 1.12
Ratio [10]: 1.05
Ratio [11]: 0.99
Ratio [12]: 1.01
Ratio [13]: 0.98
Ratio [14]: 1.09
Ratio [15]: 0.99
Ratio [16]: 1
Ratio [17]: 1.02
Ratio [18]: 0.95
Ratio [19]: 0.88
Ratio [20]: 0.97
Ratio [21]: 0.82
Ratio [22]: 0.73

O=C(Oc1ccc(-c2cccc3ccccc23)cc1)c1cc(O)c(O)c(O)c1
inhibition at 25 µM [1]: < 50%

O=C(Oc1ccc(-c2ccc(OC(=O)c3cc(O)c(O)c(O)c3)cc2)cc1)c1cc(O)c(O)c(O)c1
IC50 [23]: 5.8 µM
IC50 [24]: 4.2 µM
IC50 [25]: 7.4 µM
solubility kinetic at 24 h [26]: 0.4 µM (≈ 0.196 µg/mL)

COc1cc(C(=O)Oc2ccc(/C=C/c3ccccc3)cc2)cc(OC)c1OC
inhibition at 25 µM [1]: < 50%

O=C(Oc1cccc(/C=C/c2ccccc2)c1)c1cc(O)c(O)c(O)c1
inhibition at 25 µM [1]: < 50%

O=C(Oc1ccc(/C=C/c2ccccc2)cc1)c1cc(O)c(O)c(O)c1
inhibition at 25 µM [1]: > 50%
IC50 [23]: 11.2 µM
IC50 [24]: 8.5 µM
IC50 [25]: 16 µM

O=C(Oc1ccc(Cc2ccc(OC(=O)c3cc(O)c(O)c(O)c3)cc2)cc1)c1cc(O)c(O)c(O)c1
inhibition at 25 µM [1]: > 50%
IC50 [23]: 6.2 µM
IC50 [24]: 8.6 µM
IC50 [25]: 49.7 µM

O=C(Oc1ccccc1Cc1ccccc1OC(=O)c1cc(O)c(O)c(O)c1)c1cc(O)c(O)c(O)c1
inhibition at 25 µM [1]: > 50%
IC50 [23]: 39.3 µM
IC50 [24]: 25.9 µM
IC50 [25]: 122 µM

COc1cc(C(=O)Oc2ccc(Cc3ccc(OC(=O)c4cc(OC)c(OC)c(OC)c4)cc3)cc2)cc(OC)c1OC
inhibition at 25 µM [1]: < 50%

O=C(Oc1ccc(/C=C/c2cccc(OC(=O)c3ccc(O)c(O)c3)c2)cc1)c1ccc(O)c(O)c1
inhibition at 25 µM [1]: > 50%
IC50 [23]: 8.9 µM
IC50 [24]: 11 µM
IC50 [25]: 14.1 µM

O=C(Oc1ccc(/C=C/c2cccc(OC(=O)c3ccc(O)cc3)c2)cc1)c1ccc(O)cc1
inhibition at 25 µM [1]: > 50%
IC50 [23]: 17.2 µM
IC50 [24]: 37.2 µM
IC50 [25]: 40.2 µM

O=C(Oc1cccc2c1CCCC2OC(=O)c1cc(O)c(O)c(O)c1)c1cc(O)c(O)c(O)c1 (centres undefined)
inhibition at 25 µM [1]: > 50%
IC50 [23]: 6.5 µM
IC50 [24]: 10.2 µM
IC50 [25]: 36 µM
